Calls of active or inactive are those of the source.

The subject of series [1] is CYP450. Kind of series: Microsomal stability in mouse liver microsomes assessed as CYP450-mediated metabolism by measuring compound remaining at 5 uM and measured for 15 mins in presence of NADPH by UPLC-MS/MS analysis (reference value: 100%). The note with it: read-out: Stability. The format is ADME. Summed up: (§1)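 Compound at 5 µM with 0.5 mg/mL liver microsomes in PBS. Phase I was started with 1 mM NADPH; phase II used 2 mM UDPGA. Diclofenac served as reference. Samples taken at 0, 15, 30 and 60 min were quenched in ice-cold acetonitrile, centrifuged at 4°C and analysed by LC-MS. Mean of at least two replicates ± SD.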
In general terms: Liver microsomes are vesicles of endoplasmic reticulum, rich in cytochrome P450 enzymes.

Series [2] deals with UGT. Kind of series: Microsomal stability in mouse liver microsomes assessed as UGT-mediated metabolism by measuring compound remaining at 5 uM and measured for 30 mins in presence of UDPGA by UPLC-MS/MS analysis (reference value: 100%). In kind it is ADME. To be noted: read-out: Stability. An outline of the steps: as §1
The subject of another series is Enterococcus faecium. Kind of series: Antibacterial activity against Enterococcus faecium ATCC 19434 incubated for 24 hrs by resazurin dye based fluorimetric assay. The format is functional, organism-based. To be noted: ATCC 19434, 24 h. Summed up: (§2)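 Resazurin microtiter assay: compounds from 10 mM DMSO stock, twofold serial dilutions from 64 µM final in growth medium, in triplicate. Inoculum from frozen glycerol stocks. Exposure 24 h, or 7 days for Mtb H37Ra (7H9 + 0.5% glycerol + 10% OADC). Then 0.01% resazurin was added and plates were incubated at 37°C until pink. Fluorescence read at ex 550/em 590 nm; mean of triplicates.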
For orientation: The colour change of resazurin is a common sign of viable cells or microbes.

Series [3] can be described thus: Genotoxicity in Salmonella typhimurium TA104 harboring with RecN2-4 assessed as S/N ratio at 1 to 100 uM measured for 4 hrs with 5 mins interval by luminescence based assay. The format is toxicity. The note with it: salmonella enterica subsp. enterica serovar typhimurium. An outline of the steps:
(§3)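 VITOTOX test. Genox (recN2-4) and Cytox (pr1) S. typhimurium TA104 strains were diluted 250-fold and grown in 869 medium for 16 h at 36°C with shaking, then diluted 10-fold and grown 1 h more. Compounds tested at 1, 10 and 100 µM, with or without rat liver S9-mix. Luminescence read for 4 h at 5-min intervals. S/N thresholds: Genox >1.5 genotoxic; Cytox <0.8 toxic, >1.5 luminescence artefact.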

Series [4] is described as follows: Genotoxicity in Salmonella typhimurium TA104 harboring with pr1 assessed as S/N ratio at 1 to 100 uM measured for 4 hrs with 5 mins interval in presence of rat liver S9 fraction by luminescence based assay. In kind it is toxicity, subcellular. To be noted: salmonella enterica subsp. enterica serovar typhimurium, s9, 4 h. Summed up:
as §3

The target of series [5] is T1, CYP450 (Homo sapiens, UniProt P04798+P05177+P05181+P08684+P10632+P10635+P11509+P11712+P13584+P20813+P20815+P20853+P24462+P24903+P33260+P33261+P51589+P78329+P98187+Q02928+Q08477+Q16678+Q16696+Q5TCH4+Q6VVX0+Q7Z449+Q8TAV3+Q96SQ9+Q9HB55). Kind of series: Microsomal stability in human liver microsomes assessed as CYP450-mediated metabolism by measuring compound remaining at 5 uM and measured for 15 mins in presence of NADPH by UPLC-MS/MS analysis (reference value: 100%). The format is ADME. The note with it: read-out: Stability. Summed up: as §1

For another series, the system named is Staphylococcus aureus. Kind of series: Antibacterial activity against Staphylococcus aureus ATCC 6538 incubated for 24 hrs by resazurin dye based fluorimetric assay. In kind it is functional, organism-based. The note with it: ATCC 6538, 24 h. An outline of the steps: as §2
A short description of series [6]: Selectivity index, ratio of […] for cytotoxicity against mouse J774A.1 cells. The note with it: read-out: Selectivity Index. The format is toxicity, cell-based.
In series [7] the target is T1, CYP450. Kind of series: Microsomal stability in human liver microsomes assessed as CYP450-mediated metabolism by measuring compound remaining at 5 uM and measured for 60 mins in presence of NADPH by UPLC-MS/MS analysis (reference value: 100%). The format is ADME. To be noted: read-out: Stability. An outline of the steps:
as §1

Another series relates to Streptococcus pneumoniae. Kind of series: Antibacterial activity against Streptococcus pneumoniae ATCC BAA-334 incubated for 24 hrs by resazurin dye based fluorimetric assay. In kind it is functional, organism-based. The note with it: ATCC BAA-334, 24 h. An outline of the steps:
as §2

Series [8] has as its system UGT. Kind of series: Microsomal stability in mouse liver microsomes assessed as UGT-mediated metabolism by measuring compound remaining at 5 uM and measured for 60 mins in presence of UDPGA by UPLC-MS/MS analysis (reference value: 100%). To be noted: read-out: Stability. In kind it is ADME. Summed up:
as §1

Another series relates to Escherichia coli. Kind of series: Antibacterial activity against Escherichia coli ATCC 8739 incubated for 24 hrs by resazurin dye based fluorimetric assay. In kind it is functional, organism-based. The note with it: ATCC 8739, ATCC 8739, 24 h. An outline of the steps: as §2
Series [9] has as its system Mycobacterium tuberculosis. Kind of series: Antimycobacterial activity against Mycobacterium tuberculosis H37Ra lux infected in mouse J774A.1 cells assessed as reduction in intracellular mycobacterial replication at 5.0 uM incubated for 24 to 72 hrs by luminometric assay relative to control. Further details: scale not given: the % may be the effect or the level left. In kind it is functional. An outline of the steps:
(§4)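 J774A.1 cells were infected at MOI 10 for 2 h at 37°C. Extracellular bacteria were killed with 100 µg/mL gentamicin for 1 h, then cells were washed and treated. At 24, 48 and 72 h, cells were lysed with 1% Triton X-100 and n-decanal was added to the lysate. Luminescence (RLU) reported as mean of triplicates ± SD.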

Series [10] deals with Mycobacterium tuberculosis. Kind of series: Antimycobacterial activity against Mycobacterium tuberculosis H37Ra lux infected in mouse J774A.1 cells assessed as reduction in intracellular mycobacterial replication at 10.0 uM incubated for 24 to 72 hrs by luminometric assay relative to control. The format is functional. The arrangement: scale not given: the % may be the effect or the level left. Summed up: as §4

Series [11] concerns CYP450. Kind of series: Microsomal stability in mouse liver microsomes assessed as CYP450-mediated metabolism by measuring compound remaining at 5 uM and measured for 30 mins in presence of NADPH by UPLC-MS/MS analysis (reference value: 100%). In kind it is ADME. To be noted: read-out: Stability. Summed up: as §1
The test system of series [12] is Mycobacterium tuberculosis. Kind of series: Antibacterial activity against Mycobacterium tuberculosis H37Ra ATCC 25177 incubated for 7 days by resazurin dye based fluorimetric assay. In kind it is functional, organism-based. To be noted: H37Ra ATCC 25177, 168 h. An outline of the steps:
as §2

Series [13] concerns Mycobacterium tuberculosis. Kind of series: Antimycobacterial activity against Mycobacterium tuberculosis H37Ra lux infected in mouse J774A.1 cells assessed as reduction in intracellular mycobacterial replication at 1.5 uM incubated for 24 to 72 hrs by luminometric assay relative to control. The format is functional. Further details: scale not given: the % may be the effect or the level left. Summed up:
as §4

The target in series [14] is UGT (Homo sapiens, UniProt O60656+O75310+O75795+P06133+P0DTE4+P0DTE5+P16662+P19224+P22309+P22310+P35503+P35504+P36537+P54855+Q6UWM9+Q9BY64+Q9HAW7+Q9HAW8+Q9HAW9). Kind of series: Microsomal stability in human liver microsomes assessed as UGT-mediated metabolism by measuring compound remaining at 5 uM and measured for 60 mins in presence of UDPGA by UPLC-MS/MS analysis (reference value: 100%). In kind it is ADME. To be noted: read-out: Stability. Summed up: as §1

In a further series the test system is Mycobacterium marinum. Kind of series: Antimycobacterial activity against Mycobacterium marinum NCTC 2275 by resazurin dye based fluorimetric assay. The format is functional, organism-based. An outline of the steps:
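Resazurin microtiter method as for the bacterial panel. Mycobacteria grown in 7H9 with 10% OADC and 0.5% glycerol; for BCG, 0.05% Tween 80 replaced the glycerol. Cultures were sonicated and needle-passed to single cells. Incubation at 37°C, or 32°C for M. marinum. Fluorescence read at ex 550/em 590 nm; mean of triplicates.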

A short description of series [15]: Genotoxicity in Salmonella typhimurium TA104 harboring with RecN2-4 assessed as S/N ratio at 1 to 100 uM measured for 4 hrs with 5 mins interval in presence of rat liver S9 fraction by luminescence based assay. The format is toxicity, subcellular. To be noted: salmonella enterica subsp. enterica serovar typhimurium, s9, 4 h. Summed up:
as §3

For the compound `O=C1C2=C(C(=O)c3c1cnc1ccccc31)C1CCC2C1` (stereo not given), the remaining at 0.25 h, 5 µM in the series on CYP450 [1] and on CYP450 [5] was 100% each time. Moreover, the remaining at 0.5 h, 5 µM was determined as 86% with UGT [2] and 100% with CYP450 [11]. In addition, the 50% inhibitory concentration (IC50) in the series on Enterococcus faecium was 32 to 64 µM; with Staphylococcus aureus, 32 to 64 µM; in the series with Streptococcus pneumoniae, 32 to 64 µM; in the series on Escherichia coli, greater than 64 µM; in series [12], 1 to 2 µM; in the series with Mycobacterium marinum, 7.73 µM. In addition, the Ratio entry is on record as “<= 1.5” in series [3], “>= 0.8” in [4] and “<= 1.5” in [15]. Further, the selectivity ratio in series [6] came out at 10.2. The remaining at 1 h, 5 µM is 100% at CYP450 [7], 78% in the series on UGT [8] and 68% at UGT [14]. Also, the Activity in series [9] amounted to 58.94%; in [10] it was 84.14%; in series [13], 20.68%.
For the compound `O=C1C2=C(C(=O)c3c1cnc1c(F)cccc31)C1CCC2C1` (stereo not given), the remaining at 0.25 h, 5 µM in the series on CYP450 [1] and on CYP450 [5] was 100% in each case. Further, the figures for the remaining at 0.5 h, 5 µM in the series with UGT [2] and in the series on CYP450 [11] were 70% and 100%, respectively. Moreover, the concentration for half-maximal inhibition (IC50) with Enterococcus faecium is greater than 64 µM; in the series on Staphylococcus aureus it was greater than 32 µM; in the series on Streptococcus pneumoniae it was 32 to 64 µM; in the series on Escherichia coli, greater than 64 µM; in [12], 1 to 2 µM; in the series on Mycobacterium marinum, 3.3 µM. The Ratio entry in series [3] is reported as “<= 1.5”; in series [4], “>= 0.8”; in [15], “<= 1.5”. Also, the selectivity ratio in series [6] was determined as 19.3. In addition, the remaining at 1 h, 5 µM was found to be 100% at CYP450 [7], 61% in the series on UGT [8] and 65% on UGT [14]. In addition, the outcome in series [9], in [10] and in [13] was inactive.

By IC50 is commonly meant the concentration at which inhibition is half-maximal.
